In ChEMBL document CHEMBL3351385, “Synthesis and preliminary mechanistic evaluation of 5-(p-tolyl)-1-(quinolin-2-yl)pyrazole-3-carboxylic acid amides with potent antiproliferative activity on human cancer cell lines” (Eur J Med Chem, 2014):
The source made the active and inactive calls. No cut-off for these calls is given here.

Key:
[1] = biological target: Tubulin (Homo sapiens) (UniProt P68371+Q9H4B7+P0DPH7+P68366+Q13509+Q71U36+P04350+Q3ZCM7+P07437+P68363+Q9BQE3+Q6PEY2+Q13885+Q9BVA1+Q9BUF5); assay: Inhibition of tubulin polymerization (unknown origin); format: protein-complex assay
[2] = system: Huh-7; assay: Induction of cell death in human HuH7 cells assessed as induction of intracytoplasmic vacuoles at cytotoxic IC50 level after 72 hrs by inverted light microscopy; format: functional, cell-based
Outline: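 They were viewed under an inverted light microscope at 20× for death morphology, including intracytoplasmic vacuoles.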

[3] = Induction of cell cycle arrest in human Mahlavu cells assessed as accumulation at G0/G1 phase at cytotoxic IC50 level after 48 hrs by propidium iodide staining based FACS method; format: functional
[4] = biological target: Dual specificity mitogen-activated protein kinase kinase 6 (Homo sapiens) (UniProt P52564); assay: Inhibition of MKK6 (unknown origin) assessed as remaining enzyme activity at 10 uM by radioactive [33P]-ATP filter binding assay
[5] = biological target: Mitogen-activated protein kinase 3 (Homo sapiens) (UniProt P27361); assay: Inhibition of ERK1 (unknown origin) assessed as remaining enzyme activity at 10 uM by radioactive [33P]-ATP filter binding assay
Outline: (§1)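 A single 10 µM concentration was tested across a 140-kinase panel. Activity was measured by a radioactive 33P-ATP filter-binding assay run at the International Center for Kinase Profiling, University of Dundee.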

[6] = biological target: Ribosomal protein S6 kinase alpha-3 (Homo sapiens) (UniProt P51812); assay: Inhibition of RSK2 (unknown origin) assessed as remaining enzyme activity at 10 uM by radioactive [33P]-ATP filter binding assay
[7] = biological target: MAP kinase-activated protein kinase 2 (Homo sapiens) (UniProt P49137); assay: Inhibition of MAPKAPK2 (unknown origin) assessed as remaining enzyme activity at 10 uM by radioactive [33P]-ATP filter binding assay
[8] = biological target: Myosin light chain kinase, smooth muscle (Homo sapiens) (UniProt Q15746); assay: Inhibition of smMLCK (unknown origin) assessed as remaining enzyme activity at 10 uM by radioactive [33P]-ATP filter binding assay
[9] = biological target: Serine/threonine-protein kinase Chk2 (Homo sapiens) (UniProt O96017); assay: Inhibition of CHK2 (unknown origin) assessed as remaining enzyme activity at 10 uM by radioactive [33P]-ATP filter binding assay; outline: as §1
[10] = biological target: Serine/threonine-protein kinase MARK1 (Homo sapiens) (UniProt Q9P0L2); assay: Inhibition of MARK1 (unknown origin) assessed as remaining enzyme activity at 10 uM by radioactive [33P]-ATP filter binding assay
[11] = biological target: Tyrosine-protein kinase Lck (Homo sapiens) (UniProt P06239); assay: Inhibition of LCK (unknown origin) assessed as remaining enzyme activity at 10 uM by radioactive [33P]-ATP filter binding assay
[12] = biological target: Tyrosine-protein kinase CSK (Homo sapiens) (UniProt P41240); assay: Inhibition of CSK (unknown origin) assessed as remaining enzyme activity at 10 uM by radioactive [33P]-ATP filter binding assay; outline: as §1
[13] = biological target: Insulin receptor-related protein (Homo sapiens) (UniProt P14616); assay: Inhibition of IRR (unknown origin) assessed as remaining enzyme activity at 10 uM by radioactive [33P]-ATP filter binding assay
[14] = biological target: Serine/threonine-protein kinase PAK 6 (Homo sapiens) (UniProt Q9NQU5); assay: Inhibition of PAK6 (unknown origin) assessed as remaining enzyme activity at 10 uM by radioactive [33P]-ATP filter binding assay
[15] = biological target: Maternal embryonic leucine zipper kinase (Homo sapiens) (UniProt Q14680); assay: Inhibition of MELK (unknown origin) assessed as remaining enzyme activity at 10 uM by radioactive [33P]-ATP filter binding assay
[16] = biological target: Tau-tubulin kinase 2 (Homo sapiens) (UniProt Q6IQ55); assay: Inhibition of TTBK2 (unknown origin) assessed as remaining enzyme activity at 10 uM by radioactive [33P]-ATP filter binding assay
[17] = biological target: Inhibitor of nuclear factor kappa-B kinase subunit beta (Homo sapiens) (UniProt O14920); assay: Inhibition of IKKbeta (unknown origin) assessed as remaining enzyme activity at 10 uM by radioactive [33P]-ATP filter binding assay
[18] = biological target: Serine/threonine-protein kinase TBK1 (Homo sapiens) (UniProt Q9UHD2); assay: Inhibition of TBK1 (unknown origin) assessed as remaining enzyme activity at 10 uM by radioactive [33P]-ATP filter binding assay
[19] = biological target: Mitogen-activated protein kinase kinase kinase 1 (Homo sapiens) (UniProt Q13233); assay: Inhibition of MEKK1 (unknown origin) assessed as remaining enzyme activity at 10 uM by radioactive [33P]-ATP filter binding assay
[20] = biological target: Mitogen-activated protein kinase kinase kinase 9 (Homo sapiens) (UniProt P80192); assay: Inhibition of MLK1 (unknown origin) assessed as remaining enzyme activity at 10 uM by radioactive [33P]-ATP filter binding assay
[21] = biological target: Interleukin-1 receptor-associated kinase 1 (Homo sapiens) (UniProt P51617); assay: Inhibition of IRAK1 (unknown origin) assessed as remaining enzyme activity at 10 uM by radioactive [33P]-ATP filter binding assay
[22] = biological target: Serine/threonine-protein kinase 16 (Homo sapiens) (UniProt O75716); assay: Inhibition of MPSK1 (unknown origin) assessed as remaining enzyme activity at 10 uM by radioactive [33P]-ATP filter binding assay
Sequence of Serine/threonine-protein kinase 16 (Homo sapiens) (O75716 whole entry): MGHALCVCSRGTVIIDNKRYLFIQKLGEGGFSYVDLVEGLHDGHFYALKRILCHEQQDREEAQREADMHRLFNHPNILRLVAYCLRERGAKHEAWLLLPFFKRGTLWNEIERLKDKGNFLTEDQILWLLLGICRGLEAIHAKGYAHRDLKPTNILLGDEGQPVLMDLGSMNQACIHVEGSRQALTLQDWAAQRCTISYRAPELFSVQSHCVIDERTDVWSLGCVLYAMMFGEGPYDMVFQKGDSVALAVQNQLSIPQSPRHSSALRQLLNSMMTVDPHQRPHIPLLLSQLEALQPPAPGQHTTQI

Sequence of Myosin light chain kinase, smooth muscle (Homo sapiens) (Q15746 whole entry): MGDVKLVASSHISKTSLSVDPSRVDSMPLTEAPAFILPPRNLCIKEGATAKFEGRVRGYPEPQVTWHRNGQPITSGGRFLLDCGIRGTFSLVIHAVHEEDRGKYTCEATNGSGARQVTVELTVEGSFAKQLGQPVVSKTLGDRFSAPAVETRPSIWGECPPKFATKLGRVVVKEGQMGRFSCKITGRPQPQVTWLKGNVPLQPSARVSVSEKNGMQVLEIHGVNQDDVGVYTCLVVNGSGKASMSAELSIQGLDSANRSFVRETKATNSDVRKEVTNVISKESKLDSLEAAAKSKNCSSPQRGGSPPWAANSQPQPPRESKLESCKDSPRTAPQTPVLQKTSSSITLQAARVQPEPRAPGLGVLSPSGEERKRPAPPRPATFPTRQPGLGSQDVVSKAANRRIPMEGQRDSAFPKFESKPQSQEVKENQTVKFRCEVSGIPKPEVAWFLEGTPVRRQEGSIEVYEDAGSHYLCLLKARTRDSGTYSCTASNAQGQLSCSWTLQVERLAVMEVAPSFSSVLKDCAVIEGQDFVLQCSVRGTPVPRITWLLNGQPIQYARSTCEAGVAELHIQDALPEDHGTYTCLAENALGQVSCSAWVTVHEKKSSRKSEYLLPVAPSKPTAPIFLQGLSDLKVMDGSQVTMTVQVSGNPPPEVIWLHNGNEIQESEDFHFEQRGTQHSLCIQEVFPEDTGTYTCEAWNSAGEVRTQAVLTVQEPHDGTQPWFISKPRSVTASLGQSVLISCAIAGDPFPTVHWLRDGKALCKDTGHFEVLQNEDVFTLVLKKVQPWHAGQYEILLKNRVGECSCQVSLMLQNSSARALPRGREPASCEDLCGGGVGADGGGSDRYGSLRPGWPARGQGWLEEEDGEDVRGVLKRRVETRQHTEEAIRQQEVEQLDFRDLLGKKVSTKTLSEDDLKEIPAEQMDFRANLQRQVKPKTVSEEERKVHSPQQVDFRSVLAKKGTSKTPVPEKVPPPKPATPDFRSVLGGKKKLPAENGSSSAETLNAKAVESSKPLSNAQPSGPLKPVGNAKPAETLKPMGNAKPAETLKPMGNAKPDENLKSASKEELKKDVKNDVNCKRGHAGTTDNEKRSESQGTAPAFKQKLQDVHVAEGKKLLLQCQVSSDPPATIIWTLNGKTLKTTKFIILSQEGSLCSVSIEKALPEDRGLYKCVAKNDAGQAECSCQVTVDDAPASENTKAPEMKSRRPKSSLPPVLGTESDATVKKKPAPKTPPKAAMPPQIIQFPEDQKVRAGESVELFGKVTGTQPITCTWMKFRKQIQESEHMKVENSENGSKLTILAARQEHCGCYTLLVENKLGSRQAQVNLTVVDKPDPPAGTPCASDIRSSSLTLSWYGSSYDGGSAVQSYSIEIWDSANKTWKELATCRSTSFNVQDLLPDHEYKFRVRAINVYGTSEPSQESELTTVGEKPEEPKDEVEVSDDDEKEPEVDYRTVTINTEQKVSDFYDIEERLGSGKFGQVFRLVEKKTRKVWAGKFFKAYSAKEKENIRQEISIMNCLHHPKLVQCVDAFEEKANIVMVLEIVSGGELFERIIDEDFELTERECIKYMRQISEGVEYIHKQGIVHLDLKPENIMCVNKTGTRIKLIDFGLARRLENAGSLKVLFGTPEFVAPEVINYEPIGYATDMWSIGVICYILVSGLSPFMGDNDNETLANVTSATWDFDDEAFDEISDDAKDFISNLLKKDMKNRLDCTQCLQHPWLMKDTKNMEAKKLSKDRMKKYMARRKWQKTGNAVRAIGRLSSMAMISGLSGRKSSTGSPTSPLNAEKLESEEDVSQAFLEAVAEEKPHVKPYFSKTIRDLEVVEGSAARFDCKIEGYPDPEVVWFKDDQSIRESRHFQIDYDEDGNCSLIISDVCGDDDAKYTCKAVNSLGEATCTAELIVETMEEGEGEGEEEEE
Sequence of Interleukin-1 receptor-associated kinase 1 (Homo sapiens) (P51617 whole entry, looked up): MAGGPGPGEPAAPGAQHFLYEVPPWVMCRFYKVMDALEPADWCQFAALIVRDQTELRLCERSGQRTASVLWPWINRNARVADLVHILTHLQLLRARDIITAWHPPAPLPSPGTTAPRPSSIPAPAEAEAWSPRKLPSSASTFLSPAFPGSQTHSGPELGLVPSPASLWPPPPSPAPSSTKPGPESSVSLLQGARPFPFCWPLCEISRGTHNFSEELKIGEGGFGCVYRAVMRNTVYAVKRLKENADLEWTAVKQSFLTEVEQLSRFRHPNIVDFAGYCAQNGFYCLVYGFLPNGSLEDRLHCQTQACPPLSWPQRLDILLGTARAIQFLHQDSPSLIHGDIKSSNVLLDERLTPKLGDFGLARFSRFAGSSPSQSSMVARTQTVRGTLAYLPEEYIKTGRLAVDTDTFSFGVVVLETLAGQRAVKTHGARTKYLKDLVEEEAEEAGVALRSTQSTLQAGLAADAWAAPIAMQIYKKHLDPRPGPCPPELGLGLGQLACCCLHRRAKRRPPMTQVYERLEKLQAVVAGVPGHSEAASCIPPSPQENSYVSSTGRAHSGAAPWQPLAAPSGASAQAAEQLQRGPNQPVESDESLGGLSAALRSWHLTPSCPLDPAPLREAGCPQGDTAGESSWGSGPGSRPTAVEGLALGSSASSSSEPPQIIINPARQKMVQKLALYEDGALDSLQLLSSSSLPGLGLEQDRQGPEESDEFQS
Sequence of Maternal embryonic leucine zipper kinase (Homo sapiens) (Q14680 whole entry, looked up): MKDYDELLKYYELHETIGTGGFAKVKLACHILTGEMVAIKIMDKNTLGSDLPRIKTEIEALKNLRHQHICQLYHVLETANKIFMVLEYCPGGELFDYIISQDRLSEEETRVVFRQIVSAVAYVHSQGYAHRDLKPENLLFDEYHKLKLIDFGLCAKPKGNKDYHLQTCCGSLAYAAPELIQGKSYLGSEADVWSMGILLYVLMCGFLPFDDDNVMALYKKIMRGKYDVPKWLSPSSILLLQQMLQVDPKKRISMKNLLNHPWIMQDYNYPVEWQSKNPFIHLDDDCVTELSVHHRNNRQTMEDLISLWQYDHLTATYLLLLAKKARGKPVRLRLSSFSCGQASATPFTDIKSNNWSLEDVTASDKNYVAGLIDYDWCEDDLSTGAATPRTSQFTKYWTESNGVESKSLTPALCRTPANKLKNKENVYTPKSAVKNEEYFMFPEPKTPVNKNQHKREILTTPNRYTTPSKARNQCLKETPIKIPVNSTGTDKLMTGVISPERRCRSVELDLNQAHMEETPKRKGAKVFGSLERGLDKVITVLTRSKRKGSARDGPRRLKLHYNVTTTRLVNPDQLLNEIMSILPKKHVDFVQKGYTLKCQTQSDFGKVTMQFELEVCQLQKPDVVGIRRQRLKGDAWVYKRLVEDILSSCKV
Sequence of Mitogen-activated protein kinase kinase kinase 1 (Homo sapiens) (Q13233 whole entry): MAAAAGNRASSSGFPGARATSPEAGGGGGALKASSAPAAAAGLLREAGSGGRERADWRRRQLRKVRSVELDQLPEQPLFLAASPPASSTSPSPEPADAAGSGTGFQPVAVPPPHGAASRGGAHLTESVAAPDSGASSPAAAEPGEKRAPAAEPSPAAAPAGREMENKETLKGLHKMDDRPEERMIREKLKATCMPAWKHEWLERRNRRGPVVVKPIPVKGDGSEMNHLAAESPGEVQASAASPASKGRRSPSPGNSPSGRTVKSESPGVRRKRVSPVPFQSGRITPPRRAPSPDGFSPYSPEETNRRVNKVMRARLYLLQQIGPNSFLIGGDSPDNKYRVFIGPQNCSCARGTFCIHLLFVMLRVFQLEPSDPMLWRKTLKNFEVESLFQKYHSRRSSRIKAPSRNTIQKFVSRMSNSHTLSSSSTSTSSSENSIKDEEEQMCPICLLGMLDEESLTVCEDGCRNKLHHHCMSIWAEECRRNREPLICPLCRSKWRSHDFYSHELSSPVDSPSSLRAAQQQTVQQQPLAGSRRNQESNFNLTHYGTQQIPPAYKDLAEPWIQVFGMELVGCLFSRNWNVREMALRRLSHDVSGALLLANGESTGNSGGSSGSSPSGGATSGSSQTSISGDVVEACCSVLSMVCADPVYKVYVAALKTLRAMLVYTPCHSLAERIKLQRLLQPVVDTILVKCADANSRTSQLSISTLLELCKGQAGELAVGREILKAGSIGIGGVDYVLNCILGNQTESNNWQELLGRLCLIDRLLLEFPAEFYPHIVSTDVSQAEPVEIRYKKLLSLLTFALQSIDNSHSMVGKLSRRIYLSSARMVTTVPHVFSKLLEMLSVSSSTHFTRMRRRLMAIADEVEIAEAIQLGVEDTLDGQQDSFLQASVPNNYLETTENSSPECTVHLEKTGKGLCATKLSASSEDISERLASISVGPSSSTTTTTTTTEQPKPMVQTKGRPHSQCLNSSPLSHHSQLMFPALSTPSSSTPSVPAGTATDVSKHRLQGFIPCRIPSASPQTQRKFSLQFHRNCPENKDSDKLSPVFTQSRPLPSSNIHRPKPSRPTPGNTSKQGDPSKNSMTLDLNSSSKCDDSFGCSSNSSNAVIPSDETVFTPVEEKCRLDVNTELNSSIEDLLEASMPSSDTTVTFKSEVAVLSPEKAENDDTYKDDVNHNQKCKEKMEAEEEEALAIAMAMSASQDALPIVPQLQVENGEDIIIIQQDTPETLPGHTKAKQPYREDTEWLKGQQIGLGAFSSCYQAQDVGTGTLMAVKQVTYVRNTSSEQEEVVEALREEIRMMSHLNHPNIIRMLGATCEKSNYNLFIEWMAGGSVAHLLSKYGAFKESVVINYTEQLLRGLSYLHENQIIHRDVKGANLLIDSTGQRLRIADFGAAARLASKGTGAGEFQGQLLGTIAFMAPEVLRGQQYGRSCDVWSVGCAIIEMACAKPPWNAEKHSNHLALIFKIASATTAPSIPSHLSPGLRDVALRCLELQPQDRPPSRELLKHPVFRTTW

In the case of `Cc1ccc(-c2cc(C(=O)Nc3ccnc(Cl)c3)nn2-c2ccc3ccccc3n2)cc1`, the inhibition [1] is reported as “inactive”, the Activity [2] is reported as “Active” and the Activity [3] is reported as 58.7%. The Activity [4] was 99%, the Activity [5] was 103% and the Activity [6] was 86%. It also gave an Activity [7] of 84%, an Activity [8] of 103% and an Activity [9] of 94%. The Activity [10] was 99%, the Activity [11] was 99% and the Activity [12] was 109%. The Activity [13] was 100%, the Activity [14] was 104% and the Activity [15] was 98%. The Activity [16] was 101%, the Activity [17] was 70% and the Activity [18] was 93%. For the same molecule, the Activity [19] was 113%, the Activity [20] was 90% and the Activity [21] was 109%. For the same molecule, the Activity [22] was 113%.
